{"source": "paper PMC6884402", "about": "(ACS infectious diseases, 2018)", "key": {"[1]": {"system": "virulent Type I RH strain of T. gondii that expresses luciferase", "experiment": "In vivo efficacy against acute toxoplasmosis in mice", "set-up": "species or system Toxoplasma gondii", "conditions": "5 mg/kg orally for 5 days; for luminescence from infection: at day 13 / prior to euthanasia; for survival of infected mice: CF-1 mice, 4 per group"}, "human cyt bc1": {"system": "human cyt bc1", "conditions": "cited from earlier work"}, "S. cerevisiae cyt bc1": {"system": "S. cerevisiae cyt bc1", "conditions": "cited from earlier work"}, "[2]": {"system": "T. gondii RH strain with T222P substitution in the cyt b Qi site", "experiment": "T. gondii T222P strain proliferation assay", "type": "cell-based, Toxoplasma gondii", "how_it_was_run": "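Compounds were DMSO-diluted (≤0.5% final) over human foreskin fibroblast monolayers. Wild-type or Thr222Pro RH tachyzoites (4000/well) expressing gfp and β-galactosidase were added; the mutant came from chemical mutagenesis plus selection. After 72 h at 37°C, 5% CO2, cells were lysed and chlorophenol red β-galactopyranoside added for 4 h, read spectrophotometrically. Each run ≥3 times in quadruplicate. Resistance is the T222P/wild-type EC50 ratio.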"}, "Dd2 P. falciparum strain": {"system": "Dd2 P. falciparum strain", "experiment": "72h P. falciparum blood stage proliferation assay", "type": "cell-based", "conditions": "Plasmodium falciparum, DD2, 72 h, read-out: Dd2 EC50 (P. falciparum)", "how_it_was_run": "(§1)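 Dd2 or I22L clone (I22L selected from Dd2 under quinolone pressure) blood stages in 2-fold dilution series, in triplicate. Final hematocrit 2% (v/v), starting parasitemia 0.2%. Incubated 72 h at 37°C under 5% CO2/5% O2/90% N2. SYBR Green I dye-detergent added for 1 h at room temperature in the dark, then fluorescence read. EC50 is the mean of ≥3 experiments. […]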"}, "[3]": {"system": "RH strain of T. gondii expressing β-galactosidase (wild type cyt b)", "experiment": "72h T. gondii tachyzoite proliferation assay", "type": "cell-based", "conditions": "Toxoplasma gondii, read-out: T. gondii EC50"}, "[4]": {"system": "P. falciparum Dd2 strain with I22L substitution in cytochrome b", "experiment": "P. falciparum I22L strain proliferation assay", "type": "cell-based, Plasmodium falciparum", "how_it_was_run": "as §1"}, "[5]": {"conditions": "rats, orally at 5 mk/kg; cited from earlier work"}, "Plasmodium": {"system": "Plasmodium", "conditions": "single dose of 1 mg/kg; cited from earlier work"}, "N. caninum": {"system": "N. caninum", "conditions": "10mg/kg dose; cited from earlier work"}, "[6]": {"conditions": "cited from earlier work"}}, "note": "Entries after “also recorded” stand apart in the source; their conditions may differ."}
{"smiles": "O=C1C(O)=C([C@H]2CC[C@H](c3ccc(Cl)cc3)CC2)C(=O)c2ccccc21", "note": "[ATV, Atovaquone, reference compound]", "values": [{"measurement": "T. gondii DNA in brain (quantitative real-time PCR)", "setting": "[1]", "value": "developed both systemic and brain infection"}, {"measurement": "T. gondii DNA in spleen (quantitative real-time PCR)", "setting": "[1]", "value": "developed both systemic and brain infection"}, {"measurement": "luminescence from infection", "setting": "[1]", "value": "detectable in the 2 surviving mice"}, {"measurement": "activity against human cyt bc1", "setting": "human cyt bc1", "value": "has activity"}]}
{"smiles": "Cc1[nH]c2ccccc2c(=O)c1-c1ccc(Oc2ccc(OC(F)(F)F)cc2)cc1", "note": "[Compound 1B]", "values": [{"measurement": "activity against human cyt bc1", "setting": "human cyt bc1", "value": "has activity"}, {"measurement": "activity against yeast (S. cerevisiae) cyt bc1", "setting": "S. cerevisiae cyt bc1", "value": "has activity"}]}
{"smiles": "COc1ccc2c(=O)c(-c3ccc(Oc4ccc(OC(F)(F)F)cc4)cc3)c(C)[nH]c2c1", "note": "[Compound 2B]", "values": [{"measurement": "activity against human cyt bc1", "setting": "human cyt bc1", "value": "do not inhibit"}, {"measurement": "activity against yeast (S. cerevisiae) cyt bc1", "setting": "S. cerevisiae cyt bc1", "value": "do not inhibit"}, {"measurement": "resistance caused by T222P substitution in T. gondii", "setting": "[2]", "value": "causes resistance"}]}
{"smiles": "CCCCCCCCCCCc1c(C)[nH]c2cc(OC)ccc2c1=O", "note": "[Compound 2C, 7-methoxy-2-methyl-3-undecylquinolin-4(1H)-one]", "values": [{"measurement": "EC50", "setting": "Dd2 P. falciparum strain", "value": 1.8, "unit": "nM"}, {"measurement": "EC50", "setting": "[3]", "value": 0.37, "unit": "nM"}]}
{"smiles": "COc1cc2[nH]c(C)c(-c3ccc(Oc4ccc(OC(F)(F)F)cc4)cc3)c(=O)c2cc1F", "note": "[Compound 3B]", "values": [{"measurement": "T. gondii DNA in brain (quantitative real-time PCR)", "setting": "[1]", "value": "evidence of brain infection by PCR that was similar to controls"}, {"measurement": "luminescence from infection", "setting": "[1]", "value": "3 of 4 mice did not have luminescence"}, {"measurement": "T. gondii DNA in brain (quantitative real-time PCR)", "setting": "[1]; listed as ELQ-316", "value": "had T. gondii infection in brain tissue"}, {"measurement": "T. gondii DNA in spleen (quantitative real-time PCR)", "setting": "[1]; listed as ELQ-316", "value": "not detected above the limits of detection in the spleen of 3 of 4 mice"}, {"measurement": "activity against human cyt bc1", "setting": "human cyt bc1", "value": "do not inhibit"}, {"measurement": "activity against yeast (S. cerevisiae) cyt bc1", "setting": "S. cerevisiae cyt bc1", "value": "do not inhibit"}, {"measurement": "resistance caused by T222P substitution in T. gondii", "setting": "[2]", "value": "causes resistance"}]}
{"smiles": "COc1cc2[nH]c(C)c(-c3ccc(Oc4ccc(OC(F)(F)F)cc4)cc3)c(=O)c2cc1Cl", "note": "[Compound 4B]", "values": [{"measurement": "resistance caused by I22L substitution in P. falciparum", "setting": "[4]", "value": "causes resistance"}, {"measurement": "activity against human cyt bc1", "setting": "human cyt bc1", "value": "do not inhibit"}, {"measurement": "activity against yeast (S. cerevisiae) cyt bc1", "setting": "S. cerevisiae cyt bc1", "value": "do not inhibit"}, {"measurement": "resistance caused by T222P substitution in T. gondii", "setting": "[2]", "value": "causes resistance"}]}
{"smiles": "Cc1[nH]c2cc(F)cc(F)c2c(=O)c1-c1ccc(Oc2ccc(OC(F)(F)F)cc2)cc1", "note": "[Compound 8B]", "values": [{"measurement": "T. gondii DNA in brain (quantitative real-time PCR)", "setting": "[1]", "value": "not detected"}, {"measurement": "T. gondii DNA in spleen (quantitative real-time PCR)", "setting": "[1]", "value": "not detected"}, {"measurement": "survival of infected mice", "setting": "[1]", "value": "survived until day 32; also recorded: all mice survived"}, {"measurement": "survival of infected mice", "setting": "[1]; listed as ELQ-400", "value": "alive at the completion of the experiment"}, {"measurement": "T. gondii DNA in brain (quantitative real-time PCR)", "setting": "[1]; listed as ELQ-400", "value": "did not have infection detectable by PCR"}, {"measurement": "T. gondii DNA in spleen (quantitative real-time PCR)", "setting": "[1]; listed as ELQ-400", "value": "none of the mice"}, {"measurement": "maximum concentration", "setting": "[5]", "value": 71.2, "unit": "ng/mL"}, {"measurement": "activity against human cyt bc1", "setting": "human cyt bc1", "value": "has activity"}, {"measurement": "efficacy in a mouse model of malaria", "setting": "Plasmodium", "value": "curative"}, {"measurement": "site of inhibition in S. cerevisiae cyt b", "setting": "S. cerevisiae cyt bc1", "value": "inhibit both the Qo and Qi site"}, {"measurement": "efficacy against N. caninum infection", "setting": "N. caninum", "value": "effective in reducing infection"}, {"measurement": "toxicity in general cell assays and in vivo efficacy studies", "setting": "[6]", "value": "toxicity was not observed"}]}
